Our source for the IC50 values is ChEMBL document CHEMBL1147539, “Synthesis and biological evaluation of novel, selective, nonsteroidal glucocorticoid receptor antagonists” (Bioorg Med Chem Lett, 2004).

For assay [1], the target named is T1, Glucocorticoid receptor (Homo sapiens, UniProt P04150).
T1 sequence (P04150 whole entry): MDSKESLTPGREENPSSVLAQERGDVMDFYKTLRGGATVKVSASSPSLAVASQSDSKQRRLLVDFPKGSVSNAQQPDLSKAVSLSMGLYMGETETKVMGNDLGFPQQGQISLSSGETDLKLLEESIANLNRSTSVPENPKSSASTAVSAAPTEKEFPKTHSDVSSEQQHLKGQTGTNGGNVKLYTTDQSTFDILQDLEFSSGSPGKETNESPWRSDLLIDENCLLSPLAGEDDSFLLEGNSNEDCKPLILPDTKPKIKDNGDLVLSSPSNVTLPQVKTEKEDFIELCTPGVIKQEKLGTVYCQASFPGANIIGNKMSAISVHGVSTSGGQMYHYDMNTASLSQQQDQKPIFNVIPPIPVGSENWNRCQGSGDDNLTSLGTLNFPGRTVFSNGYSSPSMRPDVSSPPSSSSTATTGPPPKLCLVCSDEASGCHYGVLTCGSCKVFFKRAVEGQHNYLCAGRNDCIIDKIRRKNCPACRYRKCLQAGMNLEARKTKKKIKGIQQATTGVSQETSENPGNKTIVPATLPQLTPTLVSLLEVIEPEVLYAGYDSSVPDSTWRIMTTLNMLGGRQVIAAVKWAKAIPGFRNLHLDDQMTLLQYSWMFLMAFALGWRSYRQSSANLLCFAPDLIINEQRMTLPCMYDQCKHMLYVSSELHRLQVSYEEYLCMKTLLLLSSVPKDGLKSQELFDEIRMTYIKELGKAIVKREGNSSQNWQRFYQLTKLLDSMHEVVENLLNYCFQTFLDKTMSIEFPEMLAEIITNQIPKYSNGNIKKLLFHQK
The experiment in a line: Effect on human Glucocorticoid receptor (GR) in a whole cell assay to measure functional cellular GR-antagonism (GRAF).

Assay [2] deals with T2, Androgen receptor (Homo sapiens, UniProt P10275).
T2 sequence (P10275 whole entry): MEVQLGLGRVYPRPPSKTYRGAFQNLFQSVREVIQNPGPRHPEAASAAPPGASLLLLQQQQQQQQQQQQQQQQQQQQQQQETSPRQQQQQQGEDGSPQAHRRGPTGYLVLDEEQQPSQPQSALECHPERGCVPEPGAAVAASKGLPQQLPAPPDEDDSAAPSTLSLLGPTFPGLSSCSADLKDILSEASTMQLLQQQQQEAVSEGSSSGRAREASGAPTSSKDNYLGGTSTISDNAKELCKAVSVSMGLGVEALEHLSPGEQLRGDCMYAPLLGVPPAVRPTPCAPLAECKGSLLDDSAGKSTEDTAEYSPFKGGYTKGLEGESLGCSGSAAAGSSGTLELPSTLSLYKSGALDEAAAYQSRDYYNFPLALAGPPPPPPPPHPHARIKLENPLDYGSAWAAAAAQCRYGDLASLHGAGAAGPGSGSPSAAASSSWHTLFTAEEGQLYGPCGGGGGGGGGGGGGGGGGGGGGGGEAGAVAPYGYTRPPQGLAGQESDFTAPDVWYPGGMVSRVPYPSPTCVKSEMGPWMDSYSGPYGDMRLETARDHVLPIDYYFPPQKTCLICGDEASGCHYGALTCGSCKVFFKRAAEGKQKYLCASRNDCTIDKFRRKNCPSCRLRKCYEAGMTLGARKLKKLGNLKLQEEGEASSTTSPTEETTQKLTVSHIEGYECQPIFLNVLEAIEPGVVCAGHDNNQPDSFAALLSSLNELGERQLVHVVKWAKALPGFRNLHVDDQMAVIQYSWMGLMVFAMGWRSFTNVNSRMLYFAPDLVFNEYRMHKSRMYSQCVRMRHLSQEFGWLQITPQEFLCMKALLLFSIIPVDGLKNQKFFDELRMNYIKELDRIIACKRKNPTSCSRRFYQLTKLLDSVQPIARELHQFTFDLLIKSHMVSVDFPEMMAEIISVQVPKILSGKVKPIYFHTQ
Nature of the assay: Displacement of [3H]mibolerone from human Androgen receptor. (In general: In a radioligand displacement assay an active substance lowers the binding of a labelled ligand.)

Assay [3] deals with T3, Mineralocorticoid receptor (Homo sapiens, UniProt P08235).
T3 sequence (P08235 whole entry): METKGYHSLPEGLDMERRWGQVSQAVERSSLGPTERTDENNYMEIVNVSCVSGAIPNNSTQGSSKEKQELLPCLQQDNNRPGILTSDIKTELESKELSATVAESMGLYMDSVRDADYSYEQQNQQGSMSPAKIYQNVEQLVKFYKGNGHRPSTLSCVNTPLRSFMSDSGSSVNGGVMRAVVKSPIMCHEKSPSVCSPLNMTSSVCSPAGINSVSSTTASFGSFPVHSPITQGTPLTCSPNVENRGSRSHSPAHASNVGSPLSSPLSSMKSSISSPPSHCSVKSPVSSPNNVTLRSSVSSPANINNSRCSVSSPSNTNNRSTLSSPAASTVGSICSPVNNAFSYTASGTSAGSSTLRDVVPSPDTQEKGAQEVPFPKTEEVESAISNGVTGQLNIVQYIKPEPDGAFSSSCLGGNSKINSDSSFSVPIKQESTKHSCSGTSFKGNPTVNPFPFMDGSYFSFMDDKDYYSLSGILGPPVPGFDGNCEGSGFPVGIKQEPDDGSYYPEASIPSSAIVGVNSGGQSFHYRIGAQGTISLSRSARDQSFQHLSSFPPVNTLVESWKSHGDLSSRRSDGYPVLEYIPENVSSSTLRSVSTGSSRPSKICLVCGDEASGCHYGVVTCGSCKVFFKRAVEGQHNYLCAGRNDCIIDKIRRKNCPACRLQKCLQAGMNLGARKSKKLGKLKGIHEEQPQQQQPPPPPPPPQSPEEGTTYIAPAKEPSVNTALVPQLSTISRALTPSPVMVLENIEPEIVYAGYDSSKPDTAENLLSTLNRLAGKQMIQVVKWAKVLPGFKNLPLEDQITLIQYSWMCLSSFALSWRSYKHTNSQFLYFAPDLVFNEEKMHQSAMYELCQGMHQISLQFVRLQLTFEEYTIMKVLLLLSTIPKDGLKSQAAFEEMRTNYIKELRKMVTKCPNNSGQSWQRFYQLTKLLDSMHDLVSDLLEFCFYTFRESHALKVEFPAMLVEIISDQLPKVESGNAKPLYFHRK
The experiment in a line: Displacement of [3H]aldosterone from human Mineralocorticoid receptor. The essentials:
(§1)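 Human steroid receptor (PR, MR, AR, ERα) binding measured by radioligand displacement, with IC50s determined in duplicate. Values without a range come from a single experiment, and values with a range are geometric means of repeat experiments.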

The target in assay [4] is T1, Glucocorticoid receptor. Nature of the assay: Displacement of [3H]dexamethasone from human Glucocorticoid receptor (GR).
For assay [5], the target named is T4, Progesterone receptor (Homo sapiens, UniProt P06401).
T4 sequence (P06401 whole entry): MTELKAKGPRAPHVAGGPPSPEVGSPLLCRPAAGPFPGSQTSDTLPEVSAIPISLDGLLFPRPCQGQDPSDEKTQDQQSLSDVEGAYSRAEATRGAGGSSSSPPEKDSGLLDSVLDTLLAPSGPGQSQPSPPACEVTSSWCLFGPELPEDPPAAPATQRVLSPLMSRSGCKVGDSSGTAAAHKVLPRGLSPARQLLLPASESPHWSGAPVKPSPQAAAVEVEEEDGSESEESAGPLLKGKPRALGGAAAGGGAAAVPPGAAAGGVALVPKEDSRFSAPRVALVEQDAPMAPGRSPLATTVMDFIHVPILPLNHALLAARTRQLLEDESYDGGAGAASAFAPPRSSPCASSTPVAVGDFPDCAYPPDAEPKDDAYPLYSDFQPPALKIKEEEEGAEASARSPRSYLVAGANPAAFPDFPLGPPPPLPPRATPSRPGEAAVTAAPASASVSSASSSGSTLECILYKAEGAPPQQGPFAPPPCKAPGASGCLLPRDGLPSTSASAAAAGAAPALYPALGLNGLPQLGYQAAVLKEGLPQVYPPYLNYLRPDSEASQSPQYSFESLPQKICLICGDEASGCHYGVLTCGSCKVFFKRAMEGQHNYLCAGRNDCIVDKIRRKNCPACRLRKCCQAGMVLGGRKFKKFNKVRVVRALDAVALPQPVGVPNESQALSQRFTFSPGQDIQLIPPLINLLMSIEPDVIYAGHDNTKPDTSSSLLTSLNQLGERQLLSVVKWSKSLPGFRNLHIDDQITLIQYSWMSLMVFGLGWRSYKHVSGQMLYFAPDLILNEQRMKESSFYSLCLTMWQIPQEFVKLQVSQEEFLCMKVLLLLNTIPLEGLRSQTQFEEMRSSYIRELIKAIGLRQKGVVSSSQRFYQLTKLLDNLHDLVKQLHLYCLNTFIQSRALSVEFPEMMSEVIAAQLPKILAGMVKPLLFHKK
Nature of the assay: Displacement of [3H]progesterone from human Progesterone receptor. In a few lines: as §1

Assay [6] addresses T1, Glucocorticoid receptor. The experiment in a line: Displacement of [3H]dexamethasone from human Glucocorticoid receptor (GR); Value ranges from 1428-1433 nM. The essentials: (§2)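 Binding to human GR; IC50 reported as the geometric mean of two experiments (three for some values), each run in duplicate, with the range of the experiments given.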
Assay [7] concerns the target T1, Glucocorticoid receptor. Nature of the assay: Displacement of [3H]dexamethasone from human Glucocorticoid receptor (GR); […].
Assay [8] concerns the target T1, Glucocorticoid receptor. The experiment in a line: Displacement of [3H]dexamethasone from human Glucocorticoid receptor (GR); Value ranges from 159-161 nM. In a few lines:
as §2

The target of assay [9] is T1, Glucocorticoid receptor. The experiment in a line: Displacement of [3H]dexamethasone from human Glucocorticoid receptor (GR); Value ranges from 5-6 nM. In a few lines:
as §2

Assay [10] addresses T1, Glucocorticoid receptor. The experiment in a line: Displacement of [3H]dexamethasone from human Glucocorticoid receptor (GR); Value ranges from 3-4 nM. The essentials:
as §2

For assay [11], the target named is T1, Glucocorticoid receptor. Nature of the assay: Displacement of [3H]dexamethasone from human Glucocorticoid receptor (GR); Value ranges from 378-814 nM.
Assay [12] concerns the target T5, Estrogen receptor (Homo sapiens, UniProt P03372).
T5 sequence (P03372 whole entry): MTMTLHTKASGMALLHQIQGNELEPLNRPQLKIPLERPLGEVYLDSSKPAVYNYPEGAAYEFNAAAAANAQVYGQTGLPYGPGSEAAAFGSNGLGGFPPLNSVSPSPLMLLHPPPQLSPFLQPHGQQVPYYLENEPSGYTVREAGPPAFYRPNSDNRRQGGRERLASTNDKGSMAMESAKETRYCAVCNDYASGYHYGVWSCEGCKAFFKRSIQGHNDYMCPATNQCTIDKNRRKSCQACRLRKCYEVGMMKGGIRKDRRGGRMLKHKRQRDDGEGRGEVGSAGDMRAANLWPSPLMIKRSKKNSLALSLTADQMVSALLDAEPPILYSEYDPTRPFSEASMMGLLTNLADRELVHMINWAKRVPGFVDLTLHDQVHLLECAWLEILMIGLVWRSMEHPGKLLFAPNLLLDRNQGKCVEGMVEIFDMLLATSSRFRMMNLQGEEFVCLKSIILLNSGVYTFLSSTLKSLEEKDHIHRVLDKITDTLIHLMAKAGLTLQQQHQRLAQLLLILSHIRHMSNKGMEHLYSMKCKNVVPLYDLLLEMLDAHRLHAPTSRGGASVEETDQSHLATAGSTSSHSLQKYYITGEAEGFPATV
Nature of the assay: Displacement of [3H]estradiol from human estrogen receptor alpha. The essentials: as §1

Assay [13] deals with T1, Glucocorticoid receptor.
Assay [14] deals with T1, Glucocorticoid receptor. The source holds these as a separate data set.

Turning to `COc1cccc2c1-c1ccc(NS(C)(=O)=O)cc1C(c1cc(C)cc(C)c1)O2` (stereo unspecified), the IC50 (commonly the concentration at which inhibition is half-maximal) in assay [1] is 78 nM; in assay [2], over 10000 nM; in [3] it was 1220 nM; in assay [4] it was 2 nM.

With `COc1cccc2c1-c1ccc(NS(C)(=O)=O)cc1C(c1cccc(C)c1)O2` (stereo unspecified), the IC50 was 21 nM in assay [1]; over 10000 nM in assay [2]; 333 nM in assay [3]; 236 nM in assay [5]; 1 nM in assay [4].

Regarding `COc1cccc2c1-c1ccc(NS(C)(=O)=O)cc1C(c1ccccn1)O2` (stereo unspecified), the IC50 in assay [6] amounted to 1430 nM.

For the compound `COc1cccc2c1-c1ccc(NS(C)(=O)=O)cc1C(C1CCCCC1)O2` (stereo unspecified), the IC50 was 630 nM in assay [1] and 47 nM in [7].

For `CCC(=O)Nc1ccc2c(c1)C(c1ccccc1)Oc1cccc(OC)c1-2` (stereo unspecified), the IC50 in assay [1] came out at 124 nM; in [8], 160 nM.

On to `COc1cccc(C2Oc3cccc(OC)c3-c3ccc(NS(C)(=O)=O)cc32)c1` (stereo unspecified), for which the IC50 in assay [1] was determined as 122 nM; in [9], 6 nM.

With `COc1cccc2c1-c1ccc(NS(C)(=O)=O)cc1C(c1ccc(Cl)c(Cl)c1)O2` (stereo unspecified), the IC50 in assay [1] was 378 nM; in [10], 3 nM.

For the compound `CNc1cccc(C2Oc3cccc(OC)c3-c3ccc(NS(C)(=O)=O)cc32)c1` (stereo unspecified), the IC50 in assay [1] came out at 180 nM; in assay [4], 23 nM.

The compound `CCCCCC1Oc2cccc(OC)c2-c2ccc(NS(C)(=O)=O)cc21` (stereo unspecified) came in with an IC50 in assay [4] of 21 nM.

For the compound `COc1cccc2c1-c1ccccc1C(c1ccccc1)O2` (stereo unspecified), the IC50 is 1910 nM in [1] and 10000 nM in assay [4].

In the case of `COc1cccc2c1-c1ccc(NS(C)(=O)=O)c(Br)c1C(c1ccccc1)O2` (stereo unspecified), the IC50 in assay [11] was 519 nM; in assay [1], 430 nM; in [12] it was 2280 nM; in assay [3], 454 nM; in assay [5], 10000 nM.

Regarding `COc1cccc2c1-c1ccc(NS(C)(=O)=O)cc1C(c1ccc(Oc3ccccc3)cc1)O2` (stereo unspecified), the figures for the IC50 in assay [1] and in [4] were 847 nM and 63 nM, respectively.

Take `COc1cccc2c1-c1ccc(NS(C)(=O)=O)cc1C(c1ccccc1)O2` (stereo unspecified): the IC50 is 87 nM in assay [1]; 19 nM in assay [7]; over 10000 nM in assay [12]; 6530 nM in assay [2]; 22900 nM in assay [3].

Regarding `CCS(=O)(=O)Nc1ccc2c(c1)C(c1ccccc1)Oc1cccc(OC)c1-2` (stereo unspecified), the IC50 is 251 nM in assay [1] and 62 nM in assay [7].

In the case of `COc1cccc2c1-c1ccc(NS(=O)(=O)c3ccccc3)cc1C(c1ccccc1)O2` (stereo unspecified), the IC50 turned out to be 137 nM in assay [1] and 146 nM in assay [13].

For the compound `COc1cccc2c1-c1ccc(NS(C)(=O)=O)cc1C(c1ccsc1)O2` (stereo unspecified), the values for the IC50 in assay [1] and in [14] were 43 nM and 11 nM, respectively.
